Screening results (PubChem BioAssay)
The list is not random: actives were taken first. Their share in the collection is about 2.4%.
SR-BI HDL uptake: inhibitors of mouse SR-BI mediated HDL lipid uptake. Q61009. ldlA[mSR-BI] CHO cells, DiI-HDL uptake fluorescence, 3 h. inhibition, % at 12.5 µM. 320,000 tested, 0.96% active. AID 488896;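 active means mean replicate inhibition of at least 70% and a set share of replicates each scoring 70 or more; inconclusive means meets just one of the two criteria; inactive means fails both criteria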;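 further: 0% = median of neutral control wells and 100% = median of positive control wells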
Target sequence (Q61009 whole entry, looked up): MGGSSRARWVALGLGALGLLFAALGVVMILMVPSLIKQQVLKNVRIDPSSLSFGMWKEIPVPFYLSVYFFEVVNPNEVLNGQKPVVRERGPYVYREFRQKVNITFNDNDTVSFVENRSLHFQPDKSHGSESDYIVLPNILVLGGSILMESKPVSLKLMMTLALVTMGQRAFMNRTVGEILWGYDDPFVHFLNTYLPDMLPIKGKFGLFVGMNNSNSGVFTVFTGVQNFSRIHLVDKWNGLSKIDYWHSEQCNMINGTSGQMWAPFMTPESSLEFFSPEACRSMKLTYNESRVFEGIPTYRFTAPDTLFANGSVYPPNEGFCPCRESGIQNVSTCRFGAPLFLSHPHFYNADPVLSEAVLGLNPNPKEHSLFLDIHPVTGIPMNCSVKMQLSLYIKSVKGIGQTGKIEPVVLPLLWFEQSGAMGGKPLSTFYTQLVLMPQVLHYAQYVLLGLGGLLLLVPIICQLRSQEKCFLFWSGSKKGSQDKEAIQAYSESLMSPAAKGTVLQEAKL
Calb FLC: affects C. albicans growth with fluconazole. C. albicans CaCi-2 + fluconazole, Alamar Blue growth, 48 h. growth inhibition, % (no concentration beside the values). 300,000 tested, 0.57% active;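 active means growth inhibition above about 58% in most replicates, limit read from the data, passing the limit was not always enough; inconclusive means exactly half the replicates above a set limit; inactive means most replicates below a set limit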;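 further: all wells also contain fluconazole at 8 µg/ml as a sub-toxic cotreatment; 0% = median of DMSO wells and 100% = median of geldanamycin control wells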
MIN6 prolif: MIN6 beta-cell proliferation induction | 330,000 tested, 0.29% active | proliferation, % at 10 µM | AID 2380 | MIN6 cells proliferation, ATPlite luminescence, 48 h; cells starved in 0.2% serum; 100% = growth in 10% serum;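 active means compounds whose signal lies at least 3.5 SD above the mean of all wells on their plate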;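 further: 0% = DMSO-treated cells in low-serum medium and 100% = 10% serum control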
SR-BI uptake up: activators of SR-BI mediated HDL lipid uptake. CHO ldlA[mSR-BI] cells, DiI-HDL uptake fluorescence, 3 h; 100 = double the neutral-control signal. 320,000 tested, 0.096% active. activation, % at 12.5 µM. AID 504775;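 active means mean replicate activation of at least 60% and every replicate at or above 60%; inconclusive means mean or all-replicate condition met, but not both; inactive means mean below 60% and not all replicates reaching 60%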;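 further: 0% = median plate neutral-control signal and 100% = twice that signal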
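material = CHO ldlA[mSR-BI] cells | medium = Ham's F12 with 0.5% BSA, HEPES 25 mM, pH 7.4 | reagent = fluorescent DiI-HDL, 10 µg/mL final | compound dosing = single-point compound dose | incubation = 3 h, 37 °C | measured by = bottom-read fluorescence, 550/595 nm | measure = HDL uptake via cellular fluorescence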
Insulin prom up: MIN6 insulin promoter up-regulation | z-score at 5 µM | 190,000 tested, 0.3% active | MIN6 insulin promoter-GFP reporter, high-content imaging; hits give high values;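 active means z-score above 3 at 5 µM with at least 500 cells counted in the well; inconclusive means wells under 500 cells, flagged as cytotoxic or low count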
HTR2A ag: agonists of mouse serotonin 5-HT2A receptor (HTR2A); P35363; CHO-K1 mHTR2A beta-arrestin complementation, luminescence; percent of 30 µM serotonin response; activation, % at 7.6 µM; 360,000 tested, 0.66% active; AID 624169;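 active means activation above a run cutoff, the mean activation of all tested compounds plus 3 SD, cut at about 14% in these data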;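 further: 0% = plate median of compound wells and 100% = 30 µM serotonin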
Starred values were filed as active, the others as inactive.

How did Nc1ccc(-c2nc(-c3ccccc3)nc3ccccc23)cc1 do in these assays?
SR-BI HDL uptake: 72*; Calb FLC: -4; MIN6 prolif: -2; SR-BI uptake up: -72; HTR2A ag: 3

How did Cc1cnc(NC(=O)CN2CCN(c3ccccn3)CC2)s1 do in these assays?
SR-BI HDL uptake: -9; Calb FLC: 5; MIN6 prolif: -3; SR-BI uptake up: 9; Insulin prom up: 3.1*; HTR2A ag: 5

Results for CCCN(CCC)c1nc(N)nc(-c2cc(Cl)ccc2OC)n1 ?
SR-BI HDL uptake: 82*; Calb FLC: -6; MIN6 prolif: -2; SR-BI uptake up: -82; HTR2A ag: 4

Results for CN(C(=O)c1ccc(Br)o1)C1CCCCC1 ?
SR-BI HDL uptake: 5; Calb FLC: 3; MIN6 prolif: -1; SR-BI uptake up: -5; HTR2A ag: 5

What do the screens show for `CC[C@@H]1C/C=C\Cc2ccccc2[C@@H](C(=O)C[C@H](O)CC(C)=O)OC1=O`?
SR-BI HDL uptake: 21; MIN6 prolif: 0; SR-BI uptake up: -21; HTR2A ag: -5

What do the screens show for `NC(=O)c1sc2nc3c(c(-c4ccco4)c2c1N)CCCC3`?
Calb FLC: 16; MIN6 prolif: 7; Insulin prom up: -0.46; HTR2A ag: 3

What do the screens show for `O=C1/C(=C/c2ccc(N3CCOCC3)o2)SC(=Nc2ccccc2)N1CCc1c[nH]c2ccccc12`?
SR-BI HDL uptake: 87*; Calb FLC: 1; MIN6 prolif: -4; SR-BI uptake up: -87; HTR2A ag: -8

How did O=C(NNC(=O)C1C2CCC(C2)C1C(=O)O)c1ccc(Br)o1 (configuration not stated) do in these assays?
Calb FLC: 100*; MIN6 prolif: 0; Insulin prom up: -0.05

What do the screens show for `CN(C)c1ccc(/C=C(/C#N)C(=O)NCc2ccccc2)o1`?
SR-BI HDL uptake: -9; Calb FLC: 8; MIN6 prolif: -2; SR-BI uptake up: 9; Insulin prom up: 16*; HTR2A ag: -6

Results for CCc1nc2ccc(C(=O)NCc3ccc4c(c3)OCO4)cn2c1N(CC)Cc1cccc(Br)c1 ?
HTR2A ag: -7

How did CCOC(=O)N1CCN(c2ccc(Cl)c(Cl)c2)CC1 do in these assays?
SR-BI HDL uptake: 16; Calb FLC: -22; MIN6 prolif: -3; SR-BI uptake up: -16; Insulin prom up: 0.06; HTR2A ag: 3

What do the screens show for `CC(C)n1ncc2c(C(=O)Nc3cccc(C#N)c3)cc(C3CC3)nc21`?
SR-BI HDL uptake: 75*; MIN6 prolif: -5; SR-BI uptake up: -75; HTR2A ag: -16

How did COc1ccc(OC)c(CN2CCN(C(=O)c3cccc(S(=O)(=O)N(C)c4ccccc4)c3)CC2)c1 do in these assays?
HTR2A ag: -2

Results for O=C(OC(C(=O)NCc1cccs1)c1ccccn1)c1cccs1 (configuration not stated) ?
SR-BI HDL uptake: -16; Calb FLC: 1; MIN6 prolif: -2; SR-BI uptake up: 16; Insulin prom up: 1.3; HTR2A ag: 4

What do the screens show for `COc1ccc(N(CC(=O)NC2CCCC2)C(=O)c2ccc(C)s2)cc1OC`?
SR-BI HDL uptake: 23; Calb FLC: -1; MIN6 prolif: -2; SR-BI uptake up: -23; HTR2A ag: -2

Results for C/C(=N\NC(=O)c1nnn(-c2nonc2N)c1CN1CCC(C)CC1)c1ccc(Br)cc1 ?
HTR2A ag: 4

What do the screens show for `COc1ccc(Br)cc1/C=C/C(=O)c1ccc(NC(C)=O)cc1`?
SR-BI HDL uptake: 76*; SR-BI uptake up: -77; Insulin prom up: -2.8; HTR2A ag: 3

What do the screens show for `Cc1cc(N/N=C2\CC(C)CC(C)(C)C2)nc2ccccc12` (configuration not stated)?
SR-BI HDL uptake: 18; Calb FLC: 87*; MIN6 prolif: -5; SR-BI uptake up: -18; Insulin prom up: 0.7; HTR2A ag: -1

What do the screens show for `Cc1cc(C)n(-c2ccc(C(=O)Nc3cccc([N+](=O)[O-])c3)cc2)n1`?
SR-BI HDL uptake: 80*; Calb FLC: -9; MIN6 prolif: -1; SR-BI uptake up: -80; Insulin prom up: -0.83; HTR2A ag: -7

Results for O=C(Nc1ccc2ncccc2c1)c1ccccc1Br ?
SR-BI HDL uptake: -214; Calb FLC: 12; MIN6 prolif: -1; SR-BI uptake up: 214*; HTR2A ag: -7

Results for COc1cc(/C=N/NC(=S)NC2CC3CC2C2C=CCC32)ccc1O (configuration not stated) ?
SR-BI HDL uptake: 73*; Calb FLC: inconclusive; MIN6 prolif: -3; SR-BI uptake up: -73; Insulin prom up: -0.69; HTR2A ag: -9

What do the screens show for `O=[N+]([O-])c1ccc(N/N=C/c2sc(N3CCOCC3)nc2-c2ccccc2)c(S(=O)(=O)Nc2ccc(Cl)cc2)c1`?
SR-BI HDL uptake: 118*; Calb FLC: -4; SR-BI uptake up: -118; Insulin prom up: inconclusive; HTR2A ag: 2

How did CC(C)c1ccc(C(=O)Nc2ccc(S(=O)(=O)NC3=NCCCCC3)cc2)cc1 do in these assays?
HTR2A ag: -3

How did CC1CN(C(=S)Nc2cccc([N+](=O)[O-])c2)CC(C)O1 (configuration not stated) do in these assays?
SR-BI HDL uptake: 10; Calb FLC: 121*; MIN6 prolif: 2; SR-BI uptake up: -10; HTR2A ag: -4

How did O=C(N/N=C/c1sc(N2CCOCC2)nc1-c1ccccc1)c1ccccc1O do in these assays?
SR-BI HDL uptake: 41; Calb FLC: 2; MIN6 prolif: -4; SR-BI uptake up: -41; Insulin prom up: -0.23; HTR2A ag: 1

What do the screens show for `O=C(COc1cccc(Cl)c1)Nc1nc(-c2ccc(S(=O)(=O)N3CCOCC3)cc2)cs1`?
SR-BI HDL uptake: 88*; Calb FLC: 8; SR-BI uptake up: -88; HTR2A ag: 1

Results for COc1cccc(/C=N/Nc2cc(-n3nc(C)cc3-c3ccccc3)ncn2)c1O ?
SR-BI HDL uptake: 55; Calb FLC: 82*; MIN6 prolif: 0; SR-BI uptake up: -55; Insulin prom up: 0.08; HTR2A ag: -10

How did O=C(NCc1ccc(F)cc1)c1ccc(CS(=O)(=O)Cc2ccc(F)cc2)o1 do in these assays?
SR-BI HDL uptake: 2; Calb FLC: 3; MIN6 prolif: -2; SR-BI uptake up: -2; Insulin prom up: -0.78; HTR2A ag: -5

Results for N#Cc1ccc(N)cc1OCCCN1CCCCC1 ?
SR-BI HDL uptake: -27; SR-BI uptake up: 27; HTR2A ag: -3

How did CCN1CCc2nc(N)sc2C1 do in these assays?
SR-BI HDL uptake: -27; Calb FLC: -9; MIN6 prolif: -6; SR-BI uptake up: 27; Insulin prom up: -0.16; HTR2A ag: 7
